Test results from ChEMBL document CHEMBL3046016, “Antifeedant and growth inhibitory effects of some neo-clerodane diterpenoids isolated from Clerodendron species (Verbenaceae) on Earias vitella and Spodoptera litura” (2003).

Assays:
Type in all cases: functional
Spodoptera litura [1] = experiment: Insecticidal activity against pupal stage of Spodoptera litura in compound-treated castor leaves assessed as pupal mortality at 5 ug/cm2 relative to control
Earias vittella [2] = experiment: Insecticidal activity against pupal stage of Earias vitella assessed as pupal mortality at 10 ug/cm3 administered through artificial diet containing Abelmoschus esculentus seed powder (reference value: 8%)
Earias vittella [3] = experiment: Antifeedant activity against third-instar larval stage of Earias vitella assessed as decrease in diet consumption at 10 ug/cm3 administered through artificial diet containing Abelmoschus esculentus seed powder after 24 hr relative to acetone-treated control; set-up: scale not given: the % may be the effect or the level left
Summary of the method: (§1)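 Artificial diet was modified Klein medium with bhendi (Abelmoschus esculentus) seed powder in place of alfalfa. Compound in acetone was mixed into bhendi meal 12 h before diet preparation so the solvent evaporated. One 3 g diet cube was given to five freshly molted third-instar larvae in a muslin-covered container. After 24 h the cubes were weighed. %AF = 100 − (treated/control)×100.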

Earias vittella [4] = experiment: Insecticidal activity against adult Earias vitella assessed as adult emergence at 10 ug/cm3 administered through artificial diet containing Abelmoschus esculentus seed powder (reference value: 88%)
Earias vittella [5] = experiment: Insecticidal activity against third-instar larval stage of Earias vitella assessed as larval mortality at 5 ug/cm3 administered through artificial diet containing Abelmoschus esculentus seed powder (reference value: 4%)
Spodoptera litura [6] = experiment: Insecticidal activity against pupal stage of Spodoptera litura in compound-treated castor leaves assessed as pupal duration time at 5 ug/cm2 (reference value: 9.2 +/- 0.74 days)
Earias vittella [7] = experiment: Insecticidal activity against pupal stage of Earias vitella assessed as pupal mortality at 5 ug/cm3 administered through artificial diet containing Abelmoschus esculentus seed powder (reference value: 8%)
Earias vittella [8] = experiment: Insecticidal activity against adult Earias vitella assessed as adult deformity at 10 ug/cm3 administered through artificial diet containing Abelmoschus esculentus seed powder (reference value: 4%)
Earias vittella [9] = experiment: Insecticidal activity against female adult Earias vitella assessed as adult longevity time at 5 ug/cm3 administered through artificial diet containing Abelmoschus esculentus seed powder (reference value: 8.6 +/- 0.48 days)
Spodoptera litura [10] = experiment: Insecticidal activity against male adult Spodoptera litura in compound-treated castor leaves assessed as adult longevity time at 10 ug/cm2 (reference value: 9.4 +/- 0.48 days)
Spodoptera litura [11] = experiment: Insecticidal activity against pupal stage of Spodoptera litura in compound-treated castor leaves assessed as pupal weight at 10 ug/cm2 (reference value: 302.4 +/- 5.9 mg)
Spodoptera litura [12] = experiment: Insecticidal activity against male adult Spodoptera litura in compound-treated castor leaves assessed as adult longevity time at 5 ug/cm2 (reference value: 9.4 +/- 0.48 days)
Earias vittella [13] = experiment: Insecticidal activity against female adult Earias vitella assessed as adult longevity time at 10 ug/cm3 administered through artificial diet containing Abelmoschus esculentus seed powder (reference value: 8.6 +/- 0.48 days)
Spodoptera litura [14] = experiment: Insecticidal activity against adult Spodoptera litura in compound-treated castor leaves assessed as adult deformity at 5 ug/cm2 relative to control
Earias vittella [15] = experiment: Insecticidal activity against third-instar larval stage of Earias vitella assessed as larval mortality at 10 ug/cm3 administered through artificial diet containing Abelmoschus esculentus seed powder (reference value: 4%)
Earias vittella [16] = experiment: Insecticidal activity against male adult Earias vitella assessed as adult longevity time at 5 ug/cm3 administered through artificial diet containing Abelmoschus esculentus seed powder (reference value: 8.2 +/- 0.4 days)
Earias vittella [17] = experiment: Insecticidal activity against pupal stage of Earias vitella assessed as pupal duration time at 5 ug/cm3 administered through artificial diet containing Abelmoschus esculentus seed powder (reference value: 6.4 +/- 0.21 days)
Earias vittella [18] = experiment: Insecticidal activity against pupal stage of Earias vitella assessed as pupal duration time at 10 ug/cm3 administered through artificial diet containing Abelmoschus esculentus seed powder (reference value: 6.4 +/- 0.21 days)
Spodoptera litura [19] = experiment: Insecticidal activity against third-instar larval stage of Spodoptera litura in compound-treated castor leaves assessed as total larval duration time at 5 ug/cm2 (reference value: 12.4 +/- 0.48 days)
Spodoptera litura [20] = experiment: Insecticidal activity against female adult Spodoptera litura in compound-treated castor leaves assessed as adult longevity time at 5 ug/cm2 (reference value: 10 +/- 0.63 days)
Spodoptera litura [21] = experiment: Insecticidal activity against third-instar larval stage of Spodoptera litura in compound-treated castor leaves assessed as total larval duration time at 10 ug/cm2 (reference value: 12.4 +/- 0.48 days)
Spodoptera litura [22] = experiment: Insecticidal activity against pupal stage of Spodoptera litura in compound-treated castor leaves assessed as pupal weight at 5 ug/cm2 (reference value: 302.4 +/- 5.9 mg)
Earias vittella [23] = experiment: Insecticidal activity against adult Earias vitella assessed as adult emergence at 5 ug/cm3 administered through artificial diet containing Abelmoschus esculentus seed powder (reference value: 88%)
Spodoptera litura [24] = experiment: Antifeedant activity against third-instar larval stage of Spodoptera litura in compound-treated castor leaves assessed as decrease in diet consumption at 5 ug/cm2 after 24 hr by no-choice leaf disk assay relative to acetone-treated control; set-up: scale not given: the % may be the effect or the level left
Summary of the method: (§2)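 Larvae were reared on castor leaves at 25 ± 2 °C. In a no-choice test, compound in acetone was painted on the abaxial side of castor leaf disks and air-dried. Five freshly molted third-instar larvae, starved 4 h, were placed per Petri dish with wet cotton. There were five replicates. After 24 h, consumed leaf area was read on a leaf area meter. %AF = 100 − (treated/control)×100.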

Earias vittella [25] = experiment: Insecticidal activity against adult Earias vitella assessed as adult deformity at 5 ug/cm3 administered through artificial diet containing Abelmoschus esculentus seed powder (reference value: 4%)
Earias vittella [26] = experiment: Antifeedant activity against third-instar larval stage of Earias vitella assessed as decrease in diet consumption at 5 ug/cm3 administered through artificial diet containing Abelmoschus esculentus seed powder after 24 hr relative to acetone-treated control; set-up: scale not given: the % may be the effect or the level left; summary of the method: as §1
Earias vittella [27] = experiment: Insecticidal activity against pupal stage of Earias vitella assessed as pupal weight at 5 ug/cm3 administered through artificial diet containing Abelmoschus esculentus seed powder (reference value: 88.2 +/- 4.01 mg)
Spodoptera litura [28] = experiment: Insecticidal activity against pupal stage of Spodoptera litura in compound-treated castor leaves assessed as pupal duration time at 10 ug/cm2 (reference value: 9.2 +/- 0.74 days)
Earias vittella [29] = experiment: Insecticidal activity against third-instar larval stage of Earias vitella assessed as total larval duration time at 10 ug/cm3 administered through artificial diet containing Abelmoschus esculentus seed powder (reference value: 8.2 +/- 0.48 days)
Spodoptera litura [30] = experiment: Insecticidal activity against adult Spodoptera litura in compound-treated castor leaves assessed as adult deformity at 10 ug/cm2 relative to control
Spodoptera litura [31] = experiment: Antifeedant activity against third-instar larval stage of Spodoptera litura in compound-treated castor leaves assessed as decrease in diet consumption at 10 ug/cm2 after 24 hr by no-choice leaf disk assay relative to acetone-treated control; set-up: scale not given: the % may be the effect or the level left; summary of the method: as §2
Earias vittella [32] = experiment: Insecticidal activity against pupal stage of Earias vitella assessed as pupal weight at 10 ug/cm3 administered through artificial diet containing Abelmoschus esculentus seed powder (reference value: 88.2 +/- 4.01 mg)
Earias vittella [33] = experiment: Insecticidal activity against third-instar larval stage of Earias vitella assessed as total larval duration time at 5 ug/cm3 administered through artificial diet containing Abelmoschus esculentus seed powder (reference value: 8.2 +/- 0.48 days)
Spodoptera litura [34] = experiment: Insecticidal activity against pupal stage of Spodoptera litura in compound-treated castor leaves assessed as pupal mortality at 10 ug/cm2 relative to control
Earias vittella [35] = experiment: Insecticidal activity against male adult Earias vitella assessed as adult longevity time at 10 ug/cm3 administered through artificial diet containing Abelmoschus esculentus seed powder (reference value: 8.2 +/- 0.4 days)
Spodoptera litura [36] = experiment: Insecticidal activity against third-instar larval stage of Spodoptera litura in compound-treated castor leaves assessed as larval mortality at 10 ug/cm2 relative to control
Spodoptera litura [37] = experiment: Insecticidal activity against adult Spodoptera litura in compound-treated castor leaves assessed as adult emergence at 10 ug/cm2 relative to control
Spodoptera litura [38] = experiment: Insecticidal activity against adult Spodoptera litura in compound-treated castor leaves assessed as adult emergence at 5 ug/cm2 relative to control
Spodoptera litura [39] = experiment: Insecticidal activity against female adult Spodoptera litura in compound-treated castor leaves assessed as adult longevity time at 10 ug/cm2 (reference value: 10 +/- 0.63 days)
Spodoptera litura [40] = experiment: Insecticidal activity against third-instar larval stage of Spodoptera litura in compound-treated castor leaves assessed as larval mortality at 5 ug/cm2 relative to control

SMILES | mortality at 5 µg/cm2 (Spodoptera litura [1]) [%] | mortality (Earias vittella [2]) [%] | Activity (Earias vittella [3]) [%] | Activity (Earias vittella [4]) [%] | mortality (Earias vittella [5]) [%] | Time (Spodoptera litura [6]) [days] | mortality (Earias vittella [7]) [%] | Activity (Earias vittella [8]) [%] | Time (Earias vittella [9]) [days] | Time (Spodoptera litura [10]) [days] | Activity (Spodoptera litura [11]) [mg] | Time (Spodoptera litura [12]) [days] | Time (Earias vittella [13]) [days] | Activity (Spodoptera litura [14]) [%] | mortality (Earias vittella [15]) [%] | Time (Earias vittella [16]) [days] | Time (Earias vittella [17]) [days] | Time (Earias vittella [18]) [days] | Time (Spodoptera litura [19]) [days] | Time (Spodoptera litura [20]) [days] | also measured
CC(=O)OC[C@@]12[C@@H](OC(C)=O)C[C@@H](C)[C@](C)([C@@H]3C[C@H]4CC(O)O[C@H]4O3)[C@H]1CC[C@H](OC(C)=O)[C@]21CO1 (stereo not given in full) [15-HYDROXYEPICARYOPTIN] | 22.5 | 34 | 71.84 | 62 | 8 | 10.8 | 28 | 4 | 6.8 | 7.5 | 258.8 | 8 | 6.6 | 7.2 | 8 | 6.6 | 9 | 9.6 | 13.5 | 7.4 | Time (Spodoptera litura [21]): 14.2 days; Activity (Spodoptera litura [22]): 272.2 mg; Activity (Earias vittella [23]): 68%; Activity (Spodoptera litura [24]): 74%; Activity (Earias vittella [25]): 4%; Activity (Earias vittella [26]): 62.15%; Activity (Earias vittella [27]): 58 mg; Time (Spodoptera litura [28]): 11.6 days; Time (Earias vittella [29]): 10.2 days; Activity (Spodoptera litura [30]): 9.6%; Activity (Spodoptera litura [31]): 78%; Activity (Earias vittella [32]): 57.2 mg; Time (Earias vittella [33]): 9.8 days; mortality at 10 µg/cm2 (Spodoptera litura [34]): 27.6%; Time (Earias vittella [35]): 6.2 days; mortality at 10 µg/cm2 (Spodoptera litura [36]): 32%; Activity (Spodoptera litura [37]): 62.4%; Activity (Spodoptera litura [38]): 70.4%; Time (Spodoptera litura [39]): 7 days; mortality at 5 µg/cm2 (Spodoptera litura [40]): 20%
CC[C@@](C)(OC(C)=O)C(=O)O[C@H]1[C@H](OC(C)=O)C[C@@H]2[C@@](C)([C@@H]3C[C@H]4C=CO[C@H]4O3)[C@H](C)C[C@H](OC(C)=O)[C@@]2(COC(C)=O)[C@@]12CO2 [CLERODENDRIN B ACETATE] | 22.7 | 32 | 69 | 64 | 4 | 10.2 | 24 | 4 | 7.4 | 8.5 | 273.2 | 9 | 7.2 | 4.8 | 4 | 6.8 | 7 | 8.8 | 12.6 | 8.2 | Time (Spodoptera litura [21]): 13.1 days; Activity (Spodoptera litura [22]): 284.4 mg; Activity (Earias vittella [23]): 72.5%; Activity (Spodoptera litura [24]): 65.8%; Activity (Earias vittella [25]): 4%; Activity (Earias vittella [26]): 51%; Activity (Earias vittella [27]): 71.2 mg; Time (Spodoptera litura [28]): 11 days; Time (Earias vittella [29]): 9.7 days; Activity (Spodoptera litura [30]): 8.8%; Activity (Spodoptera litura [31]): 75%; Activity (Earias vittella [32]): 64.2 mg; Time (Earias vittella [33]): 9.2 days; mortality at 10 µg/cm2 (Spodoptera litura [34]): 27%; Time (Earias vittella [35]): 6.4 days; mortality at 10 µg/cm2 (Spodoptera litura [36]): 24%; Activity (Spodoptera litura [37]): 64%; Activity (Spodoptera litura [38]): 72%; Time (Spodoptera litura [39]): 8 days; mortality at 5 µg/cm2 (Spodoptera litura [40]): 20%
